Data as given in ChEMBL document CHEMBL2331250, “Synthesis of an MIF-1 analogue containing enantiopure (S)-α-trifluoromethyl-proline and biological evaluation on nociception” (Eur J Med Chem, 2013).
Active and inactive are the calls of the source. Residues, ends and D or L forms follow the SMILES beside them.

What was measured:
Type in all cases: functional, organism-based
Rattus norvegicus [1] = assay: Analgesic activity in Wistar rats assessed as increase in latency of response to pain at 1 mg/kg, ip treated 20 mins after 1 mg/kg, ip NO donor, L-arginine challenge measured after 15 to 45 mins by hot plate test
How it was run: (§1)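 Male Wistar rats (180–200 g), 12 h light/dark cycle, food and water ad libitum, tested 09.00–12.00, five rats per group. Peptide given i.p. in sterile 0.9% saline. Pretreatment agents (naloxone or L-Arg at 1 mg/kg, L-NAME at 10 mg/kg, i.p.) were given 20 min before the peptide. Readings began 15 min after peptide injection. Hot plate at 55 ± 0.5 °C; latency measured to first paw licking or jump; 30 s cut-off. Mean ± S.E.M., ANOVA, P < 0.05.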

Rattus norvegicus [2] = assay: Analgesic activity in Wistar rats assessed as increase in latency of response to pain at 1 mg/kg, ip treated 20 mins after 10 mg/kg, ip NOS inhibitor, L-NAME challenge measured after 15 to 45 mins by hot plate test; how it was run: as §1
Rattus norvegicus [3] = assay: Analgesic activity in Wistar rats assessed as increase in mechanical nociceptive threshold at 1 mg/kg, ip treated 20 mins after 1 mg/kg, ip NO donor, L-arginine challenge measured after 15 to 45 mins by paw pressure test
How it was run: (§2)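 Male Wistar rats (180–200 g), five per group, tested 09.00–12.00. Peptide given i.p. in sterile 0.9% saline. Pretreatment agents (naloxone or L-Arg at 1 mg/kg, L-NAME at 10 mg/kg, i.p.) were given 20 min before the peptide. Readings began 15 min after peptide injection. Randall-Selitto analgesimeter applied pressure to the hind paw; threshold was the pressure (g) eliciting squeak or struggle; 500 g cut-off. Mean ± S.E.M., ANOVA.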

Rattus norvegicus [4] = assay: Analgesic activity in Wistar rats assessed as increase in mechanical nociceptive threshold at 1 mg/kg, ip treated 20 mins after 10 mg/kg, ip NOS inhibitor, L-NAME challenge measured after 15 to 45 mins by paw pressure test; how it was run: as §2
Rattus norvegicus [5] = assay: Analgesic activity in Wistar rats assessed as increase in latency of response to pain at 1 mg/kg, ip treated 20 mins after 1 mg/kg, ip […] opiate receptor antagonist, naloxone challenge measured after 15 to 30 mins by hot plate test; how it was run: as §1
Rattus norvegicus [6] = assay: Analgesic activity in Wistar rats assessed as increase in mechanical nociceptive threshold at 1 mg/kg, ip treated 20 mins after 1 mg/kg, ip […] opiate receptor antagonist, naloxone challenge measured after 15 to 30 mins by paw pressure test; how it was run: as §2
Rattus norvegicus [7] = assay: Analgesic activity in Wistar rats assessed as increase in latency of response to pain at 1 mg/kg, ip measured after 15 to 45 mins by hot plate test; design: dose 1 mg/kg; how it was run: as §1
Rattus norvegicus [8] = assay: Analgesic activity in Wistar rats assessed as increase in mechanical nociceptive threshold at 1 mg/kg, ip measured after 15 to 30 mins by paw pressure test; design: dose 1 mg/kg; how it was run: as §2
Rattus norvegicus [9] = assay: Analgesic activity in Wistar rats assessed as increase in latency of response to pain at 1 mg/kg, ip measured after 15 mins by hot plate test; design: dose 1 mg/kg; how it was run: as §1
Rattus norvegicus [10] = assay: Analgesic activity in Wistar rats assessed as increase in mechanical nociceptive threshold at 1 mg/kg, ip measured after 15 mins by paw pressure test; design: dose 1 mg/kg; how it was run: as §2

CC(C)C[C@H](NC(=O)[C@]1(C(F)(F)F)CCCN1)C(=O)NCC(N)=O
Activity (Rattus norvegicus [1]): inactive | Activity (Rattus norvegicus [2]): inactive | Activity (Rattus norvegicus [3]): inactive | Activity (Rattus norvegicus [4]): inactive | Activity (Rattus norvegicus [5]): inactive | Activity (Rattus norvegicus [6]): inactive | Activity (Rattus norvegicus [7]): inactive | Activity (Rattus norvegicus [8]): Active

CC(C)C[C@H](NC(=O)[C@@H]1CCCN1)C(=O)NCC(N)=O (H-Pro-Leu-Gly-NH2)
Activity (Rattus norvegicus [1]): inactive | Activity (Rattus norvegicus [2]): inactive | Activity (Rattus norvegicus [3]): inactive | Activity (Rattus norvegicus [4]): inactive | Activity (Rattus norvegicus [5]): inactive | Activity (Rattus norvegicus [6]): inactive | Activity (Rattus norvegicus [9]): Active | Activity (Rattus norvegicus [10]): inactive
